Measured values: ChEMBL document CHEMBL1147863, “Synthesis, antimicrobial activities and cytogenetic studies of newer diazepino quinoline derivatives via Vilsmeier-Haack reaction” (2007)
Active and inactive are the calls of the source. The calls are words filed in the database; no cut-off is given here.

Key:
[1] = test system: Talaromyces funiculosus; assay: Antifungal activity against Penicillium funiculosum at 0.5% (w/v) concentration by disc diffusion method; format: functional
How it was run: (§1)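 Potato dextrose agar plates were seeded with a spore suspension (10⁶ spores/mL). Compounds in acetone at a final 0.5%, 1% or 2% w/v were loaded onto 5 mm filter-paper discs. Plates were incubated at 28 ± 2 °C for four days. Zone diameter was measured after subtracting the acetone-only plate zone, with carbendazim as standard.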

[2] = test system: Alternaria macrospora; assay: Antifungal activity against Alternaria macrospora at 2% (w/v) concentration by disc diffusion method; format: functional; how it was run: as §1
[3] = test system: Aspergillus flavus; assay: Antifungal activity against Aspergillus flavus at 2% (w/v) concentration by disc diffusion method; format: functional; how it was run: as §1
[4] = test system: Fusarium oxysporum; assay: Antifungal activity against Fusarium oxysporum at 1% (w/v) concentration by disc diffusion method; format: functional; how it was run: as §1
[5] = test system: Aspergillus flavus; assay: Antifungal activity against Aspergillus flavus at 1% (w/v) concentration by disc diffusion method; format: functional; how it was run: as §1
[6] = test system: Fusarium oxysporum; assay: Antifungal activity against Fusarium oxysporum at 2% (w/v) concentration by disc diffusion method; format: functional; how it was run: as §1
[7] = test system: Talaromyces funiculosus; assay: Antifungal activity against Penicillium funiculosum at 2% (w/v) concentration by disc diffusion method; format: functional; how it was run: as §1
[8] = test system: Talaromyces funiculosus; assay: Antifungal activity against Penicillium funiculosum at 1% (w/v) concentration by disc diffusion method; format: functional; how it was run: as §1
[9] = test system: Fusarium oxysporum; assay: Antifungal activity against Fusarium oxysporum at 0.5% (w/v) concentration by disc diffusion method; format: functional; how it was run: as §1
[10] = test system: Alternaria macrospora; assay: Antifungal activity against Alternaria macrospora at 0.5% (w/v) concentration by disc diffusion method; format: functional; how it was run: as §1
[11] = test system: Aspergillus flavus; assay: Antifungal activity against Aspergillus flavus at 0.5% (w/v) concentration by disc diffusion method; format: functional; how it was run: as §1
[12] = test system: Alternaria macrospora; assay: Antifungal activity against Alternaria macrospora at 1% (w/v) concentration by disc diffusion method; format: functional; how it was run: as §1
[13] = test system: Aeromonas hydrophila; assay: Antibacterial activity against Aeromonas hydrophila at 0.5% (w/v) concentration after 24 hrs by disc diffusion method; format: functional
How it was run: (§2)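 Disc diffusion on nutrient agar (pH 7.5 ± 0.2) swabbed with bacterial culture; compounds dissolved in chloroform at 0.125%, 0.25% or 0.5% w/v, soaked onto 5 mm filter paper discs placed on seeded plates. Incubated 35 ± 2 °C, 24 h; inhibition zone diameter (mm) measured, minus zone from solvent-only plate.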

[14] = test system: Salmonella typhi; assay: Antibacterial activity against Salmonella typhi at 0.5% (w/v) concentration after 24 hrs by disc diffusion method; format: functional, Salmonella enterica subsp. enterica serovar Typhi
How it was run: (§3)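 Disc diffusion on nutrient agar (pH 7.5 ± 0.2) swabbed with bacteria. Compounds were dissolved in chloroform at a final 0.125%, 0.25% or 0.5% w/v and loaded onto 5 mm filter-paper discs. Plates were incubated at 35 ± 2 °C for 24 h. The inhibition-zone diameter (mm) was reported after subtracting the zone of the solvent-only plate.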

[15] = test system: Aeromonas hydrophila; assay: Antibacterial activity against Aeromonas hydrophila at 0.125% (w/v) concentration after 24 hrs by disc diffusion method; format: functional; how it was run: as §2
[16] = test system: Escherichia coli; assay: Antibacterial activity against Escherichia coli at 0.125% (w/v) concentration after 24 hrs by disc diffusion method; format: functional; how it was run: as §2
[17] = test system: Salmonella typhi; assay: Antibacterial activity against Salmonella typhi at 0.25% (w/v) concentration after 24 hrs by disc diffusion method; format: functional, Salmonella enterica subsp. enterica serovar Typhi; how it was run: as §3
[18] = test system: Escherichia coli; assay: Antibacterial activity against Escherichia coli at 0.5% (w/v) concentration by after 24 hrs by disc diffusion method; format: functional; how it was run: as §2
[19] = test system: Aeromonas hydrophila; assay: Antibacterial activity against Aeromonas hydrophila at 0.25% (w/v) concentration after 24 hrs by disc diffusion method; format: functional; how it was run: as §2
[20] = test system: Escherichia coli; assay: Antibacterial activity against Escherichia coli at 0.25% (w/v) concentration after 24 hrs by disc diffusion method; format: functional; how it was run: as §2
[21] = test system: Salmonella typhi; assay: Antibacterial activity against Salmonella typhi at 0.125% (w/v) concentration after 24 hrs by disc diffusion method; format: functional, Salmonella enterica subsp. enterica serovar Typhi; how it was run: as §3
[22] = Induction of chromosomal aberration in human peripheral blood leukocytes assessed as number of chromatid gaps at 20 ug/mL after 24 hrs; format: functional, Leukocyte
How it was run: (§4)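 Leukocytes from venous blood of three healthy non-smoking male donors, cultured at 37 °C for 72 h in McCoy's 5a with AB serum and PHA. Compound in 1% acetone was added at 0, 24 or 48 h after culture initiation (72, 48 or 24 h exposure), with water and acetone controls and triplicate cultures. Colchicine was added before harvest, then KCl hypotonic, fixation and Giemsa staining. Gaps and breaks were counted in 350 metaphases per treatment.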

[23] = Induction of chromosomal aberration in human peripheral blood leukocytes assessed as number of chromatid breaks at 20 ug/mL after 24 hrs; format: functional, Leukocyte; how it was run: as §4

Row | Structure (SMILES) | inhibition zone (IZ) [1] | inhibition zone (IZ) [2] | inhibition zone (IZ) [3] | inhibition zone (IZ) [4] | inhibition zone (IZ) [5] | inhibition zone (IZ) [6] | inhibition zone (IZ) [7] | inhibition zone (IZ) [8] | inhibition zone (IZ) [9] | inhibition zone (IZ) [10] | inhibition zone (IZ) [11] | inhibition zone (IZ) [12] | inhibition zone (IZ) [13] | inhibition zone (IZ) [14] | inhibition zone (IZ) [15] | inhibition zone (IZ) [17] | inhibition zone (IZ) [19] | inhibition zone (IZ) [21] | inhibition zone (IZ) [18] | inhibition zone (IZ) [20] | other results
1 | COC(=O)Nc1nc2ccccc2[nH]1 [CARBENDAZIM] | 9 mm | 18 mm | 21 mm | 11 mm | 14 mm | 18 mm | 21 mm | 16 mm | 6 mm | 7 mm | 6 mm | 13 mm | – | – | – | – | – | – | – | – | –
2 | O=Cc1c(/C=C/O)nc2ccccc2c1Cl | – | 4 mm | 8 mm | – | 3 mm | 4 mm | 5 mm | 1 mm | – | – | 2 mm | 1 mm | 9 mm | 9 mm | 4 mm | 5 mm | 6 mm | 3 mm | – | – | Activity [1]: inactive; Activity [4]: inactive; Activity [9]: inactive; Activity [16]: inactive; Activity [18]: inactive; Activity [20]: inactive; Activity [10]: inactive
3 | Cc1ccc(C)c2c(Cl)c(C=O)c(/C=C/O)nc12 | 3 mm | 13 mm | 12 mm | 7 mm | 7 mm | 12 mm | 11 mm | 7 mm | 3 mm | 3 mm | 4 mm | 8 mm | 10 mm | 13 mm | 4 mm | 8 mm | 6 mm | 5 mm | 9 mm | 5 mm | inhibition zone (IZ) [16]: 3 mm
4 | Cc1cccc2c(Cl)c(C=O)c(/C=C/O)nc12 | – | 9 mm | 5 mm | 3 mm | 2 mm | 7 mm | 6 mm | 2 mm | – | 2 mm | 1 mm | 5 mm | 11 mm | 11 mm | 4 mm | 7 mm | 8 mm | 4 mm | – | – | Activity [1]: inactive; Activity [9]: inactive; Activity [16]: inactive; Activity [18]: inactive; Activity [20]: inactive
5 | O=Cc1c(/C=C/O)nc2ccc(Cl)cc2c1Cl | 2 mm | 11 mm | 10 mm | 5 mm | 6 mm | 11 mm | 10 mm | 5 mm | 2 mm | 3 mm | 3 mm | 7 mm | 14 mm | 17 mm | 5 mm | 11 mm | 9 mm | 6 mm | 8 mm | 5 mm | inhibition zone (IZ) [16]: 1 mm
6 | Clc1ccc2nc3c(c(Cl)c2c1)C=NNC=C3 | 6 mm | 15 mm | 13 mm | 8 mm | 8 mm | 13 mm | 14 mm | 9 mm | 4 mm | 5 mm | 5 mm | 9 mm | 16 mm | 19 mm | 6 mm | 12 mm | 11 mm | 6 mm | 11 mm | 7 mm | inhibition zone (IZ) [16]: 3 mm
7 | Cc1ccc2c(Cl)c3c(nc2c1)C=CNN=C3 | 3 mm | 12 mm | 11 mm | 7 mm | 7 mm | 11 mm | 11 mm | 6 mm | 3 mm | 4 mm | 4 mm | 10 mm | 12 mm | 13 mm | 5 mm | 9 mm | 9 mm | 4 mm | 5 mm | 1 mm | Activity [16]: inactive; Activity [22]: 1.1%; Activity [23]: 0.6%
8 | Cc1ccc2c(Cl)c(C=O)c(/C=C/O)nc2c1 | 1 mm | 7 mm | 9 mm | 4 mm | 5 mm | 9 mm | 8 mm | 3 mm | 1 mm | 2 mm | 3 mm | 4 mm | 10 mm | 13 mm | 3 mm | 8 mm | 7 mm | 4 mm | 2 mm | – | Activity [16]: inactive; Activity [20]: inactive
9 | CN[C@@H]1[C@H](O[C@H]2[C@H](O[C@H]3[C@H](O)[C@@H](O)[C@H](N=C(N)N)[C@@H](O)[C@@H]3N=C(N)N)O[C@@H](C)[C@]2(O)C=O)O[C@@H](CO)[C@H](O)[C@H]1O (stereo in doubt) [STREPTOMYCIN] | – | – | – | – | – | – | – | – | – | – | – | – | 19 mm | 18 mm | 8 mm | 10 mm | 12 mm | 8 mm | 15 mm | 9 mm | inhibition zone (IZ) [16]: 6 mm
10 | Clc1c2c(nc3ccccc13)C=CNN=C2 | 1 mm | 7 mm | 9 mm | 3 mm | 5 mm | 7 mm | 9 mm | 4 mm | – | 1 mm | 3 mm | 3 mm | 12 mm | 10 mm | 5 mm | 6 mm | 8 mm | 4 mm | 4 mm | 2 mm | Activity [9]: inactive; Activity [16]: inactive
